For test [1], the target named is T1, SmARG (S. mansoni arginase) (Schistosoma mansoni, UniProt Q6WVP6).
T1 sequence (Q6WVP6 1-364): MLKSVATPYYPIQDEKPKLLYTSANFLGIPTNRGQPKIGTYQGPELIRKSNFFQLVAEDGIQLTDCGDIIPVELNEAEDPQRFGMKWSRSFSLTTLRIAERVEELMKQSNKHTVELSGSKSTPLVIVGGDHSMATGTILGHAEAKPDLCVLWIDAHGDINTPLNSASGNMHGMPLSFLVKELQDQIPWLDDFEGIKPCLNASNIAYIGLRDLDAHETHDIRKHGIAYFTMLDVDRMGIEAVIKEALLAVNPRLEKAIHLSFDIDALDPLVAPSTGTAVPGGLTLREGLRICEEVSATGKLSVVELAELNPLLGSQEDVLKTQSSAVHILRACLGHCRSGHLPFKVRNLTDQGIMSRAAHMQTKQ
Description: Isothermal titration calorimetry of SmARG–inhibitor complexes. It is filed as binding. Conditions: ITC Kd. For orientation: Isothermal titration calorimetry measures the heat released or taken up as one component is titrated into another.

Test [2] relates to human arginase I. Description: Isothermal titration calorimetry, human arginase I. It counts as binding. Conditions: ITC Kd, human arginase I versus SmARG.
The subject of test [3] is human arginase I. Conditions: cited from earlier work.
Test [4] concerns S. mansoni schistosomula. Description: Helminth fluorescence bioassay. Conditions: 100 μM, in vitro cocultivation. It is filed as cell-based, Schistosoma mansoni. In outline:
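S. mansoni schistosomula were mechanically transformed and exposed to test compound at 100 μM final. Incubation was 24 h (also 72 h) at 37 °C in humidified 5% CO2. Viability was then scored by the helminth fluorescence bioassay, in duplicate.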

The target in test [5] is T1, SmARG (S. mansoni arginase). The experiment in a line: Colorimetric arginase activity assay. Conditions: Figure S2b. It counts as biochemical. In outline: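 Recombinant SmARG was expressed in E. coli BL21(DE3) and purified by Talon affinity then size exclusion into bicine pH 8.5 with 100 μM MnCl2. Reactions used 0.5–50 mM L-arginine in 50 mM EPPS pH 8.5 with 100 μM MnCl2, started with 1 μM enzyme at 21 °C and stopped after 1 min with acid/α-isonitrosopropiophenone. Samples were heated 1 h at 90 °C and urea read at A550. Ki came from a competitive-inhibition Michaelis–Menten fit, in triplicate.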

“Also recorded” adds a separate entry of the source.

For the compound `N[C@@](CCCCB(O)O)(C(=O)O)C1CCN(Cc2ccc(Cl)c(Cl)c2)CC1` (racemic) [ABHDP, (R)-2-amino-6-borono-2-[1-(3,4-dichlorobenzyl)piperidin-4-yl]hexanoic acid], the “enhancement of affinity compared with the parent SmARG–ABH complex” value in test [1] worked out at 5 fold.
`N[C@@H](CCCCB(O)O)C(=O)O` [ABH, 2(S)-amino-6-boronohexanoic acid]: the “tighter binding to human arginase I than to SmARG” value in test [2] came to 260 fold. Also, the “preferential inhibition of human arginase I compared with nor-NOHA” value in test [3] is on record as “at least 10 fold”. Moreover, the “schistosomula viability or morphology” value in test [4] (24 h, 37 °C, absence of host) was “no significant difference; also recorded: do not affect parasite viability”; in test [4] (72 h (data not shown)), “no significant difference”.
In the case of `N[C@](CCCCB(O)O)(CCN1CCCCC1)C(=O)O` [ABHPE, (R)-2-amino-6-borono-2-[2-(piperidin-1-yl)ethyl]hexanoic acid], in test [1], the “enhancement of affinity compared with the parent SmARG–ABH complex” value is 2 fold.
For the compound `Cl.O=C(O)CCP(CCC(=O)O)CCC(=O)O` [TCEP, Tris(2-carboxyethyl)phosphine hydrochloride], the “SmARG activity in the presence of reducing reagents” value in test [5] is “severely attenuated”.
As to `N=C(NO)NCC[C@H](N)C(=O)O` [nor-NOHA, nor-N-hydroxy-L-arginine], in test [1] (N-hydroxyguanidinium moiety versus tetrahedral boronate anion of ABH), the “more effective than ABH in binding to SmARG” value is on record as roughly 4 fold. The “schistosomula viability or morphology” value in test [4] (24 h, 37 °C, absence of host) is on record as “no significant difference; also recorded: do not affect parasite viability”; in test [4] (72 h (data not shown)), “no significant difference”.

The values above are taken from article PMC4138072 (Biochemistry, 2014).
